Laboratory results reported in PMC10205775 (Saudi Pharmaceutical Journal : SPJ, 2023).
Several values for one entry are separate records, joined by “and”; a condition that tells them apart may be missing. Equal entries are not always repeated. Blank lines part the entries; values can stand above or below the molecule they belong to.

What was measured:
HepG2 = assay: MTT antiproliferative assay, HepG2; assay type: cell-based; settings: Homo sapiens, HepG2, read-out: In vitro Cytotoxicity IC50 HepG2
MDA-MB-231 = assay: MTT antiproliferative assay, MDA-MB-231; assay type: cell-based; settings: Homo sapiens, MDA-MB-231, read-out: In vitro Cytotoxicity IC50 MDA-MB-231
HeLa = assay: MTT antiproliferative assay, HeLa; settings: Homo sapiens, read-out: In vitro Cytotoxicity IC50 HeLa
MCF-7 = assay: MTT antiproliferative assay, MCF-7; settings: Homo sapiens, MCF7, read-out: In vitro Cytotoxicity IC50 MCF-7
[1] = tested on: HepG2, MCF-7, MDA-MB-231 and HeLa; assay: MTT antiproliferative assay, all tested cell lines; assay type: cell-based; settings: Homo sapiens, read-out: IC50 values against all tested cell lines (range)
CDK2 = CDK2 (Homo sapiens, UniProt P24941); assay: In vitro protein kinase assay, CDK2; assay type: biochemical
HepG2 cells [2] = assay: Annexin-V/propidium iodide double staining apoptosis assay; assay type: cell-based, human; settings: 24 h incubation
EGFR = EGFR (Homo sapiens, UniProt P00533); assay: In vitro protein kinase assay, EGFR; assay type: biochemical
HepG2 cells [3] = assay: Cell cycle distribution by flow cytometry; assay type: cell-based, human; settings: 8.39 μM of compound 7, 24 h
Caspase 9 = assay: Apoptotic protein expression, Caspase 9; assay type: cell-based, human; settings: HepG2 cells, 8.39 μM of compound 7, 24 h; control = 1
Outline: (§1)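 HepG2 cells were incubated with 8.39 μM test compound for 24 h. Apoptotic protein levels were measured by a previously reported method. Expression was normalised to β-actin and given as fold change versus untreated HepG2 cells, which were set to 1. Values are means of three experiments.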

Her2 = Her2 (Homo sapiens, UniProt P04626); assay: In vitro protein kinase assay, Her2; assay type: biochemical
VEGFR2 = VEGFR2 (Homo sapiens, UniProt P35968); assay: In vitro protein kinase assay, VEGFR2; assay type: biochemical
Caspase 3 = assay: Apoptotic protein expression, Caspase 3; assay type: cell-based, human; settings: HepG2 cells, 8.39 μM of compound 7, 24 h; control = 1
Outline: as §1

VEGFR2, sequence (P35968 20-1356): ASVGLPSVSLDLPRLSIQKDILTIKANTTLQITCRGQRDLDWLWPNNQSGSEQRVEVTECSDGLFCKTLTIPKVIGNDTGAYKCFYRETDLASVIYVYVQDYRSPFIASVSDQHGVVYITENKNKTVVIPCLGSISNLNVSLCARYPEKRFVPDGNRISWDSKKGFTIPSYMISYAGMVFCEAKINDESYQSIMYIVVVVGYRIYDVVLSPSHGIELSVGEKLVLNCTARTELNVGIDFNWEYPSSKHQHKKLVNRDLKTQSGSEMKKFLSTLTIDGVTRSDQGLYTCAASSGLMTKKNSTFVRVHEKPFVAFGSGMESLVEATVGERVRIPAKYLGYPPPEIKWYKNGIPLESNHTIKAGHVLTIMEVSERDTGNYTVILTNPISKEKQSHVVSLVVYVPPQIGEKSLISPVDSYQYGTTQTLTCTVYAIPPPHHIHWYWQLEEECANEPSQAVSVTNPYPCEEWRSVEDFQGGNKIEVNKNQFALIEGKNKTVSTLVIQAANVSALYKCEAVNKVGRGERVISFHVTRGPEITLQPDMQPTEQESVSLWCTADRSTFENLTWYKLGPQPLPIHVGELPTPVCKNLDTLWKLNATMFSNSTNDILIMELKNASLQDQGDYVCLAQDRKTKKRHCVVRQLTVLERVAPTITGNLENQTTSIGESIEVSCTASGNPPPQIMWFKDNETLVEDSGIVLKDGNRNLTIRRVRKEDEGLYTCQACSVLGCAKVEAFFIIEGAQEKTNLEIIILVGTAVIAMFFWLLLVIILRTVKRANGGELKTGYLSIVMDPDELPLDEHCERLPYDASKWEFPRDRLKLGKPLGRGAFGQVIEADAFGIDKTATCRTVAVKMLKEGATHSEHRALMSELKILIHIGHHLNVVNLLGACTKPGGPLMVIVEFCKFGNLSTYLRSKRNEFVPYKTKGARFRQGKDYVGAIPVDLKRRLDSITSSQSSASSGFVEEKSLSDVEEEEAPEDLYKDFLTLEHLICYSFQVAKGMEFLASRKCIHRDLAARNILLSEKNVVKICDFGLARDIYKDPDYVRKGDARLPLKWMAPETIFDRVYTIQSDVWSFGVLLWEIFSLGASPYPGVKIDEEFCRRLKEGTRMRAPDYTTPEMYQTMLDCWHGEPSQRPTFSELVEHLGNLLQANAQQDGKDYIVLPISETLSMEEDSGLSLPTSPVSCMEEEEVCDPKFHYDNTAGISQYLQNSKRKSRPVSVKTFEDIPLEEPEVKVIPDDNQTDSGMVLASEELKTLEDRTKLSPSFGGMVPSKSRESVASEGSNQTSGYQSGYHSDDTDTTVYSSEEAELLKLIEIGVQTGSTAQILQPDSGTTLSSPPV
EGFR, sequence (P00533 25-1210): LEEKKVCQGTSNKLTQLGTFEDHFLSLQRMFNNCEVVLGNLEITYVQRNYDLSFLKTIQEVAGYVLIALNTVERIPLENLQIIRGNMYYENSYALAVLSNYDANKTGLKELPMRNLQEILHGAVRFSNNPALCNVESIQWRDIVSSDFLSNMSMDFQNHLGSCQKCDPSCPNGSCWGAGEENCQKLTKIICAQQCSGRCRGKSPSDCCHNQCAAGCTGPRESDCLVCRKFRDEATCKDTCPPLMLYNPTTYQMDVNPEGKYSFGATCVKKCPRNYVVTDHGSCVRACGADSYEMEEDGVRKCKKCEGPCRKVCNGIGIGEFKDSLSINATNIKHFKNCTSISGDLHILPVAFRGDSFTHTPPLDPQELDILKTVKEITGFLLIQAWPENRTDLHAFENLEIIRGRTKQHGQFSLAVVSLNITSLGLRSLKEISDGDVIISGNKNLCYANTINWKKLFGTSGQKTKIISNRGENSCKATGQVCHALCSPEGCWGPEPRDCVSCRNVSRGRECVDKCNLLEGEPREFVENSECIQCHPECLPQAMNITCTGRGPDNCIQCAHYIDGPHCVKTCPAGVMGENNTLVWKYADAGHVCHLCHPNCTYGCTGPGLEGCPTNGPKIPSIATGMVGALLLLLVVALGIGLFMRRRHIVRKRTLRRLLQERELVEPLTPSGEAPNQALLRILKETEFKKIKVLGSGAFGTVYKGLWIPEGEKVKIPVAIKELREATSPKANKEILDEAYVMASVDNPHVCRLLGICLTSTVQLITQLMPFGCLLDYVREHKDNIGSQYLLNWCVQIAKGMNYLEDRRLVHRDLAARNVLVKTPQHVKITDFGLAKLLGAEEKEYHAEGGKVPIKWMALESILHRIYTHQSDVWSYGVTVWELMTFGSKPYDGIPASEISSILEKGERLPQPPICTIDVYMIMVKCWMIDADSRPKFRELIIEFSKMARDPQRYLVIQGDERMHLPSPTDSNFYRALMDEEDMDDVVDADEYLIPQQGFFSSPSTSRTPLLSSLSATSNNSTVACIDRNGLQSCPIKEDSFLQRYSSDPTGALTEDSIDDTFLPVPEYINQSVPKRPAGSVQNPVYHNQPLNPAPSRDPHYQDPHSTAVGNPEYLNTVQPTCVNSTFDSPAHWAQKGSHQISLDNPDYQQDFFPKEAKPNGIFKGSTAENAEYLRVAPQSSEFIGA
Her2, sequence (P04626 23-1255): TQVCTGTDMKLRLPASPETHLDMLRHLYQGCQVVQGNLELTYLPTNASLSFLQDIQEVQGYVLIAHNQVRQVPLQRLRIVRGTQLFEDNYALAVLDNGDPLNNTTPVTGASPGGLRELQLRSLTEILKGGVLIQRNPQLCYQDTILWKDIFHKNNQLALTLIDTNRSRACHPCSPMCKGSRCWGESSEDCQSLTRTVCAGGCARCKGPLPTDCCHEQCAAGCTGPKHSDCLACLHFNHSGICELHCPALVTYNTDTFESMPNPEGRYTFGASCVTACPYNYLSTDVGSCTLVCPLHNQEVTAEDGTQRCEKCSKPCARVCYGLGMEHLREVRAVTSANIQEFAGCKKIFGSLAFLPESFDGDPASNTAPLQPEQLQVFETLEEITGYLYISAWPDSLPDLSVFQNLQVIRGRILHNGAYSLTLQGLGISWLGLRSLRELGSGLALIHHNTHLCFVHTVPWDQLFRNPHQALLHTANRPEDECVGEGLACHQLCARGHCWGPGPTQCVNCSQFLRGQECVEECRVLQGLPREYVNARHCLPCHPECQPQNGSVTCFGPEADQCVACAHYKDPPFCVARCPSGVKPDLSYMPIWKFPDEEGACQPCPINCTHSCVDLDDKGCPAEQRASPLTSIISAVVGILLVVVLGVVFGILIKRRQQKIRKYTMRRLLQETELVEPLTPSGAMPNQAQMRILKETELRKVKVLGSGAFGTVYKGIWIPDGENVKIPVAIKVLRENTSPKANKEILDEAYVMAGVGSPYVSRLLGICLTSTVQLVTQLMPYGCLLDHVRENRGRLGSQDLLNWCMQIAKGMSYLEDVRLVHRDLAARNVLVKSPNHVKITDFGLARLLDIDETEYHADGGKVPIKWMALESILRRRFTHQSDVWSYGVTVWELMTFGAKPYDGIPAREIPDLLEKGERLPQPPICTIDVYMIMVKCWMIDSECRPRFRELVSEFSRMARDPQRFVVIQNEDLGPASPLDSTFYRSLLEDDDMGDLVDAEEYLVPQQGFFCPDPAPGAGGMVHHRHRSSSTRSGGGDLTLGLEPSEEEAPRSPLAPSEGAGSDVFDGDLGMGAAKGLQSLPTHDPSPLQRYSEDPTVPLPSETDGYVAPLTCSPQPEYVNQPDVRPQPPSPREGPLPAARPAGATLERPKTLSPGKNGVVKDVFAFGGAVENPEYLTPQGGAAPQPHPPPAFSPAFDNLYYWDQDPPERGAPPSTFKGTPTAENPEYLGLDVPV

SMILES: O=C1Nc2ccc(Cl)cc2C1=NNc1ncnc2[nH]ccc12 [Compound 4, 3-(2-(7H-pyrrolo[2,3-d]pyrimidin-4-yl)hydrazineylidene)-5-chloroindolin-2-one]
IC50 (HepG2): 28.4 ± 2.1 µM
IC50 (MDA-MB-231): 21.1 ± 1.8 µM
IC50 (HeLa): 24.2 ± 1.8 µM
IC50 (MCF-7): 33.9 ± 2.2 µM

SMILES: O=C1Nc2ccc([N+](=O)[O-])cc2C1=NNc1ncnc2[nH]ccc12 [Compound 8, 3-(2-(7H-pyrrolo[2,3-d]pyrimidin-4-yl)hydrazineylidene)-5-nitroindolin-2-one]
IC50 (HepG2): 52.1 ± 2.9 µM
IC50 (MDA-MB-231): 36.9 ± 2.4 µM
IC50 (HeLa): 38 ± 2.2 µM
IC50 (MCF-7): 48.5 ± 2.8 µM

IC50 [1]: 7.86 to 27.6 µM
SMILES: O=C1Nc2ccccc2C1=NNc1ncnc2[nH]ccc12 [Compound 3, 3-(2-(7H-pyrrolo[2,3-d]pyrimidin-4-yl)hydrazineylidene)indolin-2-one]
IC50 (HepG2): 19.1 ± 1.4 µM
IC50 (MDA-MB-231): 7.86 ± 0.6 µM
IC50 (HeLa): 9.86 ± 0.7 µM
IC50 (MCF-7): 14.2 ± 1.2 µM

SMILES: COc1cccc2c1C(=O)c1c(O)c3c(c(O)c1C2=O)C[C@@](O)(C(=O)CO)C[C@@H]3O[C@H]1C[C@H](N)[C@H](O)[C@H](C)O1 [Doxorubicin, reference compound]
IC50 (HepG2): 4.5 ± 0.2 µM

SMILES: O=C1Nc2ccc(F)cc2C1=NNc1ncnc2[nH]ccc12 [Compound 5, 3-(2-(7H-pyrrolo[2,3-d]pyrimidin-4-yl)hydrazineylidene)-5-fluoroindolin-2-one]
IC50 (HepG2): 37.3 ± 2.5 µM
IC50 (MDA-MB-231): 32.5 ± 2.1 µM
IC50 (HeLa): 29.1 ± 2 µM
IC50 (MCF-7): 41.6 ± 2.6 µM

IC50 (CDK2): 0.302 ± 0.016 µM
IC50 (EGFR): 0.166 ± 0.01 µM
IC50 (Her2): 0.157 ± 0.022 µM
IC50 (VEGFR2): 0.224 ± 0.012 µM
SMILES: COc1ccc2c(c1)C(=NNc1ncnc3[nH]ccc13)C(=O)N2 [Compound 7, 3-(2-(7H-pyrrolo[2,3-d]pyrimidin-4-yl)hydrazineylidene)-5-methoxyindolin-2-one]
Apoptosis Early (HepG2 cells [2]): 9.91%
Apoptosis Late (HepG2 cells [2]): 15.92%
Apoptosis Total (HepG2 cells [2]): 32.34%
Necrosis (HepG2 cells [2]): 6.51%
DNA content (%) %G1 (HepG2 cells [3]): 54.22%
DNA content (%) %G2/M (HepG2 cells [3]): 11.02%
DNA content (%) %S (HepG2 cells [3]): 34.76%
DNA content (%) %Sub–G1 (HepG2 cells [3]): 32.34%
increase of the DNA in the sub-G1 compared to untreated cells (HepG2 cells [3]): 17 fold
Folds of gene expression (Normalized to β-actin) Caspase 9 (Caspase 9): 3.3 fold and 3.295 fold
IC50 (HepG2): 8.39 ± 0.7 µM
IC50 (MDA-MB-231): 5.28 ± 0.3 µM
IC50 (HeLa): 6.37 ± 0.3 µM
Folds of gene expression (Normalized to β-actin) Caspase 3 (Caspase 3): 5.42 fold and 5.421 fold
IC50 (MCF-7): 9.08 ± 0.7 µM

IC50 [1]: 7.86 to 27.6 µM
SMILES: Cc1ccc2c(c1)C(=NNc1ncnc3[nH]ccc13)C(=O)N2 [Compound 6, 3-(2-(7H-pyrrolo[2,3-d]pyrimidin-4-yl)hydrazineylidene)-5-methylindolin-2-one]
IC50 (HepG2): 11.7 ± 0.9 µM
IC50 (MDA-MB-231): 15.2 ± 1.1 µM
IC50 (HeLa): 19.8 ± 1.3 µM
IC50 (MCF-7): 27.6 ± 2 µM
